Hits are enriched below; roughly 3.8% of the tested compounds scored in any of these assays.
NS3 helicase inh: inhibitors of Hepatitis C virus NS3 helicase; 0.56% of 290,000 active; NS3 helicase DNA unwinding, Cy5 molecular beacon fluorescence; AID 1800; inhibition, % at 10.9 µM;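 active means inhibition above the mean of all tested compounds plus 3 SD, set per campaign, cut at about 35% in these data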;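 further: 0% = DMSO wells and 100% = thioflavine S control wells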
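Assay system: hepatitis C virus NS3 helicase domain fragment enzyme. Also added: annealed dual-labelled DNA beacon duplex, ATP-started. Timing: 1 h reaction at 25 °C, ATP-initiated. Technique: Cy5 fluorescence at 0 and 60 min, beacon hairpin quenching. Evaluation: % inhibition of unwinding. Replication: one well per compound.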
HSP90 refold inh: blocks HSP90-mediated luciferase refolding in reticulocyte lysate. 0.91% of 290,000 active. inhibition, % at 5.6 µM. Rabbit reticulocyte lysate, luciferase refolding luminescence, 3 h;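 active means inhibition above the screen-wide mean plus 3 SD, computed separately per campaign, cut at about 16% in these data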;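 further: 0% = DMSO wells and 100% = 60 µM geldanamycin wells; inhibitors lower the luminescence because luciferase stays unfolded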
HSF1 activator: increases HSF-1 driven luciferase reporter signal; NIH3T3-HGL HSF-1 luciferase reporter, MG132, 8 h; 100% = twice DMSO control signal; activation, % at 9 µM; 1.7% of 300,000 active; AID 504408;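 active means mean replicate activation of at least 50% with a set share of replicates each reaching 50%; inconclusive means only one of those two conditions met; inactive means mean below 50% and too few replicates reaching it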;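 further: 0% = median of the neutral control wells and 100% = twice that signal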
Hep lipid drop: modulators of hepatic lipid droplet formation; AML12 mouse hepatocytes, oleate lipid droplets, BODIPY imaging; inhibition, % at 6.5 µM; 0.4% of 240,000 active;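 active means lipid droplet intensity inhibited by at least 50%, with more than 500 cells counted; inconclusive means wells with under 300 cells, treated as cytotoxic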
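Material – AML12 mouse liver cells · Also added – oleate loading, 100 µM · Compound dosing – 6.5 µM single-point dosing · Times – overnight treatment with compound plus oleate · Measured by – fluorescence imaging, 20x objective, two fields per well · Read-out – percent inhibition of filter-corrected integrated lipid droplet intensity per well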
HSF1 inh: HSF1 inhibition; NIH3T3-HGL HSE-luciferase, MG132-induced, luminescence 8 h; stronger effect = lower value; activity change, negative = inhibition, % at 7.5 µM (by protocol); 0.77% of 300,000 active;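 active means more than half of replicate wells show activity change below -50%, luminescence cut by over half; inconclusive means some wells, but at most half, below -50%; inactive means no replicate well below -50%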;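 further: luciferase reports HSF-1 transcriptional activity via heat shock element; 0% = median of DMSO wells and -100% = zero luminescence signal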
HSP90 inh confirm: confirmation of HSP90 inhibitors. shares compounds with HSP90 refold inh. rabbit reticulocyte lysate, luciferase refolding luminescence, 3 h. inhibition, % at 5.9 µM. 64% of 2,300 active. AID 1846; in the data active means inhibition above about 18%;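 further: 0% = vehicle wells and 100% = reference inhibitor wells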
luciferase ctr: counter-screen for HSP90 inhibitors: inhibitors of firefly luciferase | inhibition, % at 5.9 µM | 48% of 2,300 active | purified native firefly luciferase, luminescence | shares compounds with HSP90 refold inh;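 active means inhibition above the mean inhibition of all tested sample wells plus 3 SD, cut at about 10% in these data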;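 further: 0% = DMSO with luciferase and 100% = wells lacking luciferase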
Target sequence (P08659 whole entry, looked up): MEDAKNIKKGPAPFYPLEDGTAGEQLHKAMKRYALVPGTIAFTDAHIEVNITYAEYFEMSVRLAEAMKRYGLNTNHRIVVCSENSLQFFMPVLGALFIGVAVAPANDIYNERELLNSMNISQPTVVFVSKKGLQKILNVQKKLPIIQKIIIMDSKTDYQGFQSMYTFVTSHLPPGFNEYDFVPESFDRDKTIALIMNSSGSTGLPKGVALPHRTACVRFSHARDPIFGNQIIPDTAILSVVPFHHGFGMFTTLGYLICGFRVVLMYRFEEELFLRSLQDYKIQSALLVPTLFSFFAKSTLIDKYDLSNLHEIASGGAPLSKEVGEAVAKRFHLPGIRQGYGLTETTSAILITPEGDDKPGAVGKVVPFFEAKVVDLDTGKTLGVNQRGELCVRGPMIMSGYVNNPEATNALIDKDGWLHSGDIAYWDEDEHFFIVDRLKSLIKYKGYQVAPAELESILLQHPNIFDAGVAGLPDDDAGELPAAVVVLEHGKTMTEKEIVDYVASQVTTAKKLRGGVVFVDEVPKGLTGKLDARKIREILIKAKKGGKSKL
An asterisk follows results filed as active; u = inconclusive; x = not tested or not shown.

SMILES	NS3 helicase inh	HSP90 refold inh	HSF1 activator	Hep lipid drop	HSF1 inh	HSP90 inh confirm	luciferase ctr
COc1cc(OC)cc(C(=O)NCC(=O)OCC(=O)Nc2cc(S(C)(=O)=O)ccc2Cl)c1	1	27*	-7	-5	-7	-11	-15
OCc1ccccc1OCCCOc1cccc2cccnc12	-4	-1	34	-4	15	x	x
CCN(CC)c1ccc2cc(/C(N)=N/NC(=O)c3cccs3)c(=O)oc2c1	8	22*	-15	-9	-10	4	-1
Cc1[nH]c2ccccc2c1C(c1ccccn1)N1CCC(C)CC1 (centres undefined)	9	46*	-1	x	-6	1	-6
N#CC1=C(N)Oc2n[nH]c(-c3cccs3)c2C1c1cccs1 (centres undefined)	22	34*	8	7	2	-9	-8
COCCNC(=S)NNc1cccc(C(=O)O)c1	-4	18*	-2	0	-4	9	7
CCCS(=O)(=O)NCCc1csc(-c2ccc(OC)c(OC)c2)n1	7	0	-20	-1	-1	x	x
Cc1nc2ccccc2c(=O)n1CCc1ccc(O)cc1	-5	9	-3	5	-3	x	x
CCc1sc(C(=O)Nc2ccc(NC(C)=O)cc2)cc1C	1	-2	-1	6	1	x	x
CCC1(CC)NC(=O)N(CC(=O)OC(C)C(=O)Nc2ccccc2OC)C1=O (centres undefined)	x	x	0	x	5	x	x
Cc1c(-c2ccccc2)oc2c(C(=O)N3CCN(c4ccc([N+](=O)[O-])cc4)CC3)cccc2c1=O	-2	21*	-42	-3	-36	10	1
Cc1cc(C(=O)Nc2ccc3c(c2)OCCO3)ccc1[N+](=O)[O-]	-1	28*	25	6	5	59*	51*
Cc1nc(NC(=O)c2ccco2)sc1-c1csc(Nc2ccc(Cl)cc2)n1	-1	19*	-24	x	-11	5	-24
O=C(Nc1cccnc1)c1ccccc1F	-4	-2	6	x	-12	x	x
CC(C)n1cc(CN2CCCC(C(=O)Nc3ccccc3Oc3cccnc3)C2)cn1 (centres undefined)	-6	-4	-12	0	-5	x	x
c1ccc(Nc2nc3ccccc3o2)cc1	-2	3	43	18	24	x	x
NC1=NS(=O)(=O)NC1c1cccc(Cl)c1 (centres undefined)	14	22*	-1	x	-1	-3	-6
COc1cccc(/C=N/NC(=S)Nc2cccc(C(=O)O)c2)c1O	3	25*	-29	15	-17	50*	27*
COc1cc(/C=C2\CC(C(C)(C)C)C/C(=C\c3cc(OC)c(OC)c(OC)c3)C2=O)cc(OC)c1OC (centres undefined)	9	19*	53*	0	41	20*	-5
Cc1cc(C)c2nc(C)cc(Nc3ccc(C(=O)N4CCOCC4)cc3)c2c1	6	2	18	-1	6	x	x
CN(CCO)c1nc(N)c2c(N)nc3c(c2c1C#N)CC(=O)N3C1CCCC1	-3	5	14	x	3	x	x
O=S(=O)(Cc1ccccc1)N(O)c1ccccc1	19	88*	-10	-17	2	92*	0
CCOC(=O)c1cccc(NC(=O)c2cnc3ccccc3n2)c1	-4	4	-1	x	7	x	x
CSCCC1C(C#N)=C(N)Oc2n[nH]c(-c3cccs3)c21 (centres undefined)	15	4	5	x	8	x	x
CCOC(=O)C1CCN(C(=O)CN(Cc2ccccc2)S(C)(=O)=O)CC1	14	2	-13	-4	-10	x	x
SMILES	NS3 helicase inh	HSP90 refold inh	HSF1 activator	Hep lipid drop	HSF1 inh	HSP90 inh confirm	luciferase ctr
Cc1ccc(NC(=O)C2CCCN2C(=O)NCc2ccccc2)cc1 (centres undefined)	-4	4	1	-4	3	x	x
N#Cc1cc2c(nc1SCC(=O)O)CCCC2	-2	4	-10	-8	-3	x	x
O=C(/C=C\Nc1ccc2c(c1)OCO2)c1ccccn1	5	71*	-71	x	-72*	96*	90*
c1ccc2sc(-c3ccc4c(c3)OCO4)nc2c1	4	19*	x	x	x	60*	56*
CC(C)Oc1ccc(C(=O)O)c(C(=O)O)c1	11	5	-4	x	2	x	x
CCOC(=O)N1CCC(=NNc2nc3ccccc3s2)CC1	-11	26*	16	1	0	2	-8
N/C(=N\OC(=O)c1ccc(Cl)cc1)c1ccccn1	-2	57*	-54	x	-48	20*	89*
O=C(CNC(=S)N(CCCN1CCOCC1)Cc1cccs1)NC1CCCCC1	6	2	1	3	5	x	x
Cc1ccc2nc(-c3ccc(SCC(=O)O)nc3)[nH]c2c1	6	9	-21	x	-7	x	x
Clc1ccccc1/C=C/c1nc(-c2ccccn2)no1	-6	64*	-46	2	-39	86*	83*
Cc1ccc(NCC(=O)N/N=C\c2ccc([N+](=O)[O-])o2)cc1	15	-1	31	x	10	x	x
Cc1nc(NC(=O)c2ccccc2)sc1-c1csc(Nc2ccc(Cl)cc2)n1	-26	37*	16	x	-2	26*	-19
Cc1c(NC(=S)NC(=O)c2cc3ccccc3o2)cccc1C(=O)O	5	21*	4	-2	1	20*	-16
Fc1ccc(-c2nnc(NC3=NCCCCC3)o2)cc1	11	73*	-59	x	-49	81*	76*
CCOc1ccc(/C=C2\SC(=S)N(C(C(=O)O)c3ccccc3)C2=O)cc1OC (centres undefined)	28	2	-17	-7	2	x	x
Cc1ccnc(NC(=O)c2ccc(S(=O)(=O)N3CCCCCC3)cc2)c1	x	x	1	x	6	x	x
COc1ccc(-c2cc3nc(C)cc(N)n3n2)cc1	6	42*	43	x	28	61*	41*
O=S(=O)(Nc1nc(-c2ccccc2)cs1)c1cc(Cl)ccc1Cl	33	1	-4	6	-1	x	x
Cc1c(-c2ccccn2)c(=O)[nH]n1-c1ccc(F)cc1	5	22*	34	4	8	30*	5
O=C1N/C(=C\c2nc3ccccc3s2)c2ccccc21	-2	21*	12	24	-6	53*	25*
O=C1CCC/C(=N/NC(=O)c2sc3ccccc3c2Cl)C1	17	1	18	14	5	x	x
Cc1ccccc1Nc1nc(-c2sc(NC(=O)c3ccccc3)nc2C)cs1	1	59*	21	x	13	30*	-14
O=S1(=O)N=C(Nc2ccc(O)cc2)c2ccccc21	-8	0	-9	8	-4	x	x

Assay outcomes from PubChem BioAssay.
